Data set [1] in a line: Stability of the compound in pH 4 buffer solution at 100 uM after 180 hrs by HPLC analysis. As to conditions: read-out: Stability. The format is physicochemical.
Data set [2] is described as follows: Cytotoxicity against human H9 cells assessed as reduction in cell viability after 7 days by MTT assay. The format is cell-based. In outline: (§1)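 MTT viability assay. H9 at 4×10^4 cells/well or PHA-stimulated PBMCs at 5×10^5 cells/well were incubated with serially diluted compound at 37 °C, 5% CO2 for seven days before MTT read-out. CC50 was calculated; mean ± standard deviation of three separate experiments.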

Data set [3] can be described thus: Aqueous solubility in water after 24 to 72 hrs by HPLC based shake flask method. Format: physicochemical. In outline: (§2)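 Equilibrium shake-flask solubility: excess compound placed in water, methanol, ethanol, acetonitrile, ethyl acetate or acetone and shaken 24-72 h at 25 °C. Filtered through 0.22 μm membrane, diluted, and quantified by HPLC on a C18 column with methanol/water 70/30 mobile phase and UV 251 nm. n=3, mean ± SD.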

For data set [4], the system named is Human immunodeficiency virus 1. Kind of data set: Antiviral activity against HIV1 subtype B NL4-3 infected in human H9 cells assessed as reduction in p24 level after 7 days by ELISA. The format is functional, cell-based. As to conditions: Human immunodeficiency virus 1, subtype B NL4-3, H9, 168 h. The essentials: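 H9 cells infected with NL4-3 at MOI 0.03 for 2 h, washed three times, then seeded at 4×10^4 cells/well with serially diluted compound. Incubated 7 days; supernatant p24 measured by in-house ELISA and EC50 calculated. Three separate experiments, mean ± standard deviation.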

For another data set, the system named is Liver. Description: Prodrug activation in human liver microsomes assessed as 2-Amino-N-(2-methoxyphenyl)-6-((4-nitrophenyl)sulfonyl)benzamide formation at 1.5 mg/ml after 20 mins in presence of NADPH by HPLC analysis. The format is microsome. The essentials:
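Prodrug (1.5 mg/mL stock, 1.5 μL) incubated with human liver microsomes in 0.1 M phosphate buffer pH 7.4 with NADPH-generating system at 37 °C for 0, 5, 10, 15, 20 and 40 min. Stopped with methanol, centrifuged, supernatant dried under nitrogen, redissolved in mobile phase, analysed by HPLC and HPLC-MS.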

A short description of data set [5]: Therapeutic index, ratio of CC50 for human H9 cells to EC50 for HIV1 subtype B NL4-3 infected in human H9 cells. In outline: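 Ratio of CC50 to EC50, both measured in H9 cells: MTT cytotoxicity over seven days, and p24 ELISA after 7 days of NL4-3 infection at MOI 0.03.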
Data set [6] can be described thus: Stability of the compound in pH 7 buffer solution at 100 uM up to 168 hrs by HPLC analysis. As to conditions: pH 7, 168 h. Format: physicochemical. The essentials:
(§3)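 Compound added to pH 4, 7 or 9 buffers at 100 μM final and shaken at 100 rpm, 37 °C. Sampled at 0–168 h (pH 4 and 7) or 0–15 h (pH 9) and analysed by HPLC on C18 with acetonitrile/water containing 0.1% triethylamine (70/30) and UV 248 nm.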

A short description of data set [7]: Drug degradation in pH 9 buffer solution at 100 uM after 15 hrs by HPLC analysis. The essentials:
as §3

Data set [8] concerns Human immunodeficiency virus 1. Kind of data set: Antiviral activity against HIV1 isolate TC-1 infected in human PBMC assessed as inhibition of p24 expression up to 20 uM after 7 days by Western blot method.
The nature of data set [9]: 1-octanol/water partition co-efficient, log P of the compound after 4 hrs by shake-flask method. Format: physicochemical. In outline:
(§4)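 Octanol and water mutually pre-saturated 24 h at 37 °C; excess compound dissolved in octanol phase by sonication, centrifuged, supernatant mixed 1:1 (v/v) with aqueous phase. Shaken at 120 rpm, 37 °C for 2, 4 or 7 h; phases separated by centrifugation and quantified by HPLC, in triplicate. Log P = lg(Co/Cw).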

In data set [10] the test system is Human immunodeficiency virus 1. Description: Inhibition of HIV1 Vif expressed in TREX-hVif-15 cells co-expressing EYFP-N1-tagged human A3G assessed as reduction in Vif-mediated A3G degradation after 48 hrs by flow cytometry. The format is cell-based. The essentials: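 TREX-hvif-15 cells, in which Vif is under Tet-On control, were plated at 2×10^5 cells/well and grown overnight. At about 80% confluence they were transfected with EYFP-N1-hA3G. After 6 h the cells were washed, and compounds at varied concentrations were added together with doxycycline to induce Vif. Cells were trypsin-harvested 48 h post-transfection, and EYFP-positive cells were measured by flow cytometry. The no-Vif condition was set to 100%.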

Data set [11] concerns Human immunodeficiency virus 1. Kind of data set: Antiviral activity against HIV1 subtype B/C isolate KM018 infected in human PBMC assessed as reduction in p24 level after 7 days by ELISA. The format is functional. As to conditions: Human immunodeficiency virus 1, subtype B/C isolate KM018, 168 h.
A short description of data set [12]: Solubility in ethylacetate after 24 to 72 hrs by HPLC based shake flask method. Format: physicochemical. The essentials: as §2
Data set [13] can be described thus: Solubility in acetone after 24 to 72 hrs by HPLC based shake flask method. Format: physicochemical. In outline: as §2
Another data set deals with Plasma. Description: Protein binding in Sprague-Dawley rat plasma up to 30 ug/ml after 2 hrs by HPLC analysis. The format is ADME, cell-free. In outline: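 Heparinized arterial plasma from male and female Sprague-Dawley rats incubated with compound at final 30, 20 or 5 μg/mL, 37 °C for 2 h. Free drug separated by 30 kD ultrafiltration (2000 g, 4 °C, 15 min) and measured by HPLC with UV 251 nm; binding = (Dt − Df)/Dt × 100%.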

For data set [14], the system named is Human immunodeficiency virus 1. Kind of data set: Antiviral activity against HIV1 subtype CRF01-AE isolate WAN infected in human PBMC assessed as assessed as reduction in p24 level after 7 days by ELISA. Format: functional. As to conditions: Human immunodeficiency virus 1, subtype CRF01-AE isolate WAN, 168 h.
The nature of data set [15]: N-octanol/water partition co-efficient, log P of the compound in octanol to water phase ratio of 1:4 up to 7 hrs by shake-flask method. The format is physicochemical.
For data set [16], the system named is Human immunodeficiency virus 1. Description: Inhibition of HIV1 NL4-3 Vif expressed in 293T cells co-expressing HA-tagged A3G assessed as reduction in Vif-mediated A3G degradation by measuring increase in A3G expression after 48 hrs by Western blot method. Format: cell-based. The essentials: (§5)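 293T cells were plated at 2×10^5 cells/well, grown overnight, and co-transfected at about 80% confluence with pcDNA3.1-APOBEC3G-HA and pNL4-3 (Lipofectamine 2000). Medium was replaced at 6 h with DMEM/10% FBS, then compounds were added at a range of concentrations for 48 h. HA tag, Vif, p24 and β-actin (internal control) in total lysates were read by western blot.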

In data set [17] the test system is Human immunodeficiency virus 1. Description: Inhibition of HIV1 isolate TC-1 Vif infected in […]-stimulated human PBMC expressing HA-tagged A3G assessed as reduction in Vif-mediated A3G degradation up to 20 uM after 7 days by Western blot method.
In data set [18] the test system is Human immunodeficiency virus 1. Description: Antiviral activity against HIV1 subtype CRF01-AE isolate TC-1 infected in human PBMC assessed as assessed as reduction in p24 level after 7 days by ELISA. Format: functional. As to conditions: Human immunodeficiency virus 1, subtype CRF01-AE isolate TC-1, 168 h.
Data set [19] in a line: N-octanol/water partition co-efficient, log P of the compound in octanol to water phase ratio of 1:9 up to 7 hrs by shake-flask method. Format: physicochemical.
A short description of data set [20]: Solubility in methanol after 24 to 72 hrs by HPLC based shake flask method. The format is physicochemical. In outline:
as §2

The test system of data set [21] is Human immunodeficiency virus 1. Description: Antiviral activity against HIV1 NL4-3 infected in 293T cells expressing HA-tagged A3G assessed as reduction in Vif expression after 48 hrs by Western blot method. The format is functional, cell-based. The essentials: as §5
Data set [22] in a line: 1-octanol/water partition co-efficient, log P of the compound after 7 hrs by shake-flask method. The format is physicochemical. The essentials: as §4
Data set [23] relates to Human immunodeficiency virus 1. Description: Inhibition of HIV1 Vif expressed in TREX-hVif-15 cells co-expressing HA-tagged A3G assessed as reduction in Vif-mediated A3G degradation by measuring increase in A3G expression after 48 hrs by Western blot method. Format: cell-based. The essentials:
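TREX-hvif-15 cells were plated at 2×10^5 cells/well and transfected at about 80% confluence with pcDNA3.1-APOBEC3G-HA. At 6 h they were washed and given fresh DMEM/10% FBS, graded compound concentrations, and 0.1 µg/mL doxycycline to induce Vif. Total protein was extracted 48 h post-transfection, and HA tag, Vif and β-actin were read by western blot.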

Data set [24] in a line: Solubility in ethanol after 24 to 72 hrs by HPLC based shake flask method. Format: physicochemical. In outline: as §2
Data set [25] relates to Human immunodeficiency virus 1. Kind of data set: Antiviral activity against HIV1 subtype B isolate SF162 infected in human PBMC assessed as reduction in p24 level after 7 days by ELISA. Format: functional. As to conditions: Human immunodeficiency virus 1, subtype B isolate SF162, 168 h.
Data set [26] in a line: Solubility in acetonitrile after 24 to 72 hrs by HPLC based shake flask method. The format is physicochemical. In outline: as §2
A short description of data set [27]: Cytotoxicity against human PBMC assessed as reduction in cell viability after 7 days by MTT assay. Format: cell-based. In outline: as §1
The nature of data set [28]: 1-octanol/water partition co-efficient, log P of the compound after 2 hrs by shake-flask method. The format is physicochemical. The essentials: as §4
The nature of data set [29]: N-octanol/water partition co-efficient, log P of the compound in octanol to water phase ratio of 1:1 up to 7 hrs by shake-flask method. Format: physicochemical.
For data set [30], the system named is Human immunodeficiency virus 1. Kind of data set: Antiviral activity against HIV1 isolate TC-1 infected in human PBMC expressing HA-tagged A3G assessed as downregulation of Vif expression after 7 days by Western blot method.

pEC50: −log10 of the molar value. ≈ marks a conversion by molar mass, not a printed value. Calls of active or inactive are those of the source. No cut-off for these calls is given here. Some results are limits rather than exact numbers.

In the case of `COc1ccccc1NC(=O)c1c(NC(=O)CN)cccc1S(=O)(=O)c1ccc([N+](=O)[O-])cc1`, the remaining at 180 h, 100 µM in data set [1] came out at 50%. Further, the CC50 at 168 h in data set [2] worked out at 196 µM. The molecule further showed a thermodynamic solubility in data set [3] of 1730 µg/mL (≈ 3.57 mM). In data set [4], the pEC50 is 6.61. The Drug metabolism entry in the data set on Liver is “Metabolite_Detected”. The “Ratio CC50/EC50” value in [5] worked out at 790. In addition, the Stability result in [6] was “Stable”. Also, the Drug degradation in [7] is over 90%.

As to `COc1ccccc1NC(=O)c1c(N)cccc1S(=O)(=O)c1ccc([N+](=O)[O-])cc1`, the inhibition result in data set [8] and in data set [17] was “Active” in each case. Also, the logP at 4 h in [9] was found to be 2.4. Further, the inhibition result in [10], in [16] and in [23] was “Dose-dependent effect” throughout. Moreover, the pEC50 is 4.75 in [11]; 5.53 in data set [14]; 6.28 in data set [18]; 5.81 to 5.85 in [4]; 4.75 in [25]. In addition, the solubility (thermodynamic) turned out to be 4380 µg/mL (≈ 10.2 mM) in data set [12]; 22400 µg/mL (≈ 52.4 mM) in data set [13]; 0.66 µg/mL (≈ 0.00154 mM) in [3]; 814 µg/mL (≈ 1.9 mM) in [20]; 284 µg/mL (≈ 0.664 mM) in [24]; 9090 µg/mL (≈ 21.3 mM) in data set [26]. In addition, in the data set with Plasma, the PPB entry is listed as “Active”. For the same molecule, the logP at 7 h in data set [15] was 2.53; in [19] it was 2.55; in data set [22] it was 2.4; in data set [29] it was 2.4. In addition, the CC50 at 168 h in [2] is at least 462 µM; in data set [27], over 468 µM. Further, the Activity entry in [21] is “Dose-dependent effect”. Moreover, the “Ratio CC50/EC50” value in data set [5] came to 300. This molecule also displayed a log partition coefficient (logP) at 2 h in data set [28] of 2.41. For the same molecule, the outcome in data set [30] was Active.

Values taken from ChEMBL document CHEMBL4007447, “Synthesis, biological evaluation and molecular docking study of N-(2-methoxyphenyl)-6-((4-nitrophenyl)sulfonyl)benzamide derivatives as potent HIV-1 Vif antagonists” (Eur J Med Chem, 2017).
